MC4R ag barr: MC4R agonists recruiting beta-arrestin, primary screen, cell-based, luminescence, agonist arm of biased-ligand search; Melanocortin receptor 4 (Homo sapiens), P32245; U2OS MC4R beta-arrestin complementation; percent of melanotan II response, DMSO zero; activation, % at 8.9 µM; hit rate 0.98% among 360,000;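 active = activation above a per-plate cutoff, the mean activation of sample wells on that plate plus 3 SD, cut at about 8% in these data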
NTR1 ag: agonists of human NTR1, primary screen, imaging, U2OS cells, beta-arrestin-GFP, high content; Neurotensin receptor type 1 (Homo sapiens), P30989; NTR1-U2OS beta-arrestin-GFP spot imaging, agonist mode; activation, % at 20 µM; hit rate 0.17% among 330,000; AID 493036, 2011;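 active = activation at or above 40% of the spot to cytoplasm intensity ratio, with at least 20 cells analyzed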
Lipid droplet: inhibitors of hepatocyte lipid droplet formation, primary screen, imaging, high-throughput imaging, BODIPY stain. AML12 mouse hepatocytes, oleate lipid droplets. inhibition, % at 6.5 µM. hit rate 0.4% among 240,000. AID 1656, 2009;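 active = lipid droplet intensity inhibited by at least 50%, with more than 500 cells counted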
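Test system: AML12 hepatocytes (mouse); reagent: oleate loading, 100 µM; dosing: one dose, 6.5 µM compound; incubation: overnight exposure; signal: fluorescence imaging, 20x objective, two fields per well; read-out basis: % inhibition of corrected integrated BODIPY droplet signal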
PREPL inhibitor: PREPL enzyme inhibitors, primary screen, biochemical, fluorescence polarization; recombinant PREPL, fluorescence polarization activity-based probe; hit rate 0.68% among 320,000; AID 2751, 2010; inhibition, % at 5.96 µM; Prolyl endopeptidase-like (Homo sapiens), Q4J6C6; in the data active = inhibition above about 43%
MC4R antag cAMP: MC4R antagonists of cAMP signaling, primary screen, cell-based, TR-FRET, antagonist arm of biased-ligand search; inhibition, % at 6.5 µM; hit rate 0.48% among 360,000; MC4R-expressing cells, MTII-stimulated cAMP, LANCE TR-FRET; Melanocortin receptor 4 (Homo sapiens), P32245;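 active = inhibition above its plate's cutoff, the mean of tested wells on that plate plus 3 SD, cut at about 29% in these data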
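Assay system: U2OS-MC4R stable cell line; Also added: Melanotan II; Technique: Eu-cAMP/anti-cAMP TR-FRET, emission 671 nm; Times: 30-min compound, 1-h challenge, 1-h detection, room temperature.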
m5-HT2A agonist: mouse Htr2a agonists via beta-arrestin recruitment, primary screen, cell-based, luminescence. activation, % at 7.6 µM. CHO-K1 mHTR2A beta-arrestin complementation; percent of 30 µM serotonin response. 5-hydroxytryptamine receptor 2A (Mus musculus), P35363. hit rate 0.66% among 360,000;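 active = activation above a run cutoff, the mean activation of all tested compounds plus 3 SD, cut at about 14% in these data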
Target sequence (P35363 whole entry, looked up): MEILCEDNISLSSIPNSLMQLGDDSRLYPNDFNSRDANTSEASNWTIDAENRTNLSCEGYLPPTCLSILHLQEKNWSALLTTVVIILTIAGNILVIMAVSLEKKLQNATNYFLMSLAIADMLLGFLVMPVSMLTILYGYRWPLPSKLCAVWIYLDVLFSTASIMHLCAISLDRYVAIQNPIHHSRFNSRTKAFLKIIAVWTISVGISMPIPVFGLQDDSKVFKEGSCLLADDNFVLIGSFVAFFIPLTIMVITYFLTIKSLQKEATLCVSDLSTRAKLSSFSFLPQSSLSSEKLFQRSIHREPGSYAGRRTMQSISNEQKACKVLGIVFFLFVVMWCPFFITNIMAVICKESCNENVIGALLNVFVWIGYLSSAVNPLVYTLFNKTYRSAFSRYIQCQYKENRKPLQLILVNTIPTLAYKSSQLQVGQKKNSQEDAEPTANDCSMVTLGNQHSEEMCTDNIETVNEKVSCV
MC4R barr conf: MC4R beta-arrestin agonists, retest, confirmation, cell-based, luminescence, U2OS. shares compounds with MC4R ag barr. U2OS MC4R beta-arrestin recruitment; scaled DMSO 0%, Melanotan II 100%. activation, % at 8.9 µM. hit rate 31% among 2,400. AID 602192, 2012;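 active = mean activation across replicates above the hit cutoff set in the earlier primary screen, cut at about 8% in these data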
MOR DOR agonist: agonists of MOR-DOR heterodimerization, counter-screen for MC4R biased agonist project, cell-based, luminescence; shares compounds with MC4R ag barr; U2OS PathHunter beta-arrestin, beta-gal luminescence; percent of deltorphin B response, DMSO zero; activation, % at 9.2 µM; hit rate 5.8% among 2,400; AID 602194, 2012;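 active = mean activation across replicates exceeds the hit threshold derived in the earlier primary screen, cut at about 18% in these data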
Numbers stand for hits; n = inactive; x = no result shown. Shown are actives, neighbours in structure and some others; about 2.7% of the full set was active somewhere.

SMILES	MC4R ag barr	NTR1 ag	Lipid droplet	PREPL inhibitor	MC4R antag cAMP	m5-HT2A agonist	MC4R barr conf	MOR DOR agonist
COc1ccc(NC(=O)/C(Cl)=C(/Cl)S(=O)Cc2ccccc2)cn1 (stereo unspecified)	n	n	n	n	n	n	x	x
COc1ccccc1OCC(=O)Nc1ccc(S(=O)(=O)N2CCCC2)cc1	n	n	n	n	n	n	x	x
CCC(=O)Nc1sc(C(=O)Nc2ccccc2OC)c(C)c1C(=O)OC	11	n	n	n	n	n	n	n
Cc1cc(NC(=O)CSc2nc(-c3ccc(Cl)cc3)cs2)no1	18.3	n	n	n	n	n	n	n
O=C(Nc1ccc(F)cc1)C1CCC(CNc2c(N3CCCCC3)c(=O)c2=O)CC1 (stereo unspecified)	n	n	n	n	n	n	x	x
O=C(CCc1ccccc1)NC(NC(=S)Nc1cccc(Cl)c1)C(Cl)(Cl)Cl (stereo unspecified)	n	n	n	n	n	n	x	x
Cc1ccc2nc(-c3cccc(NC(=O)c4ccc5c(c4)OCCO5)c3)oc2c1	23	n	x	n	n	n	n	n
COc1ccc(NC(=O)c2ccc(-c3ccccc3C(F)(F)F)o2)cc1	10	n	n	n	n	n	n	n
O=C(COc1ccc2c(c1)CCC2)NCc1ccc(Cl)cc1	12	n	n	n	n	n	n	n
CC(NCc1ccc(OCc2ccc(Cl)cc2)cc1)C(O)c1ccccc1 (stereo unspecified)	16	n	n	n	n	n	26	n
COc1ccc(C=CC(=O)c2ccc(OC)c(OC)c2)cc1O	n	x	x	x	n	n	x	x
Cc1cc2nc(NCCCO)n(CC(=O)c3cc(C(C)(C)C)c(O)c(C(C)(C)C)c3)c2cc1C	13.2	n	x	n	n	n	n	n
Cc1sc2nc(SCC(=O)Nc3ccccc3F)[nH]c(=O)c2c1C	12	n	n	n	n	n	n	n
Cc1ccc2c(Cl)cc(Cl)c(OCC(=O)NC(=O)NCc3ccco3)c2n1	10.8	n	x	n	n	n	n	n
CCn1c2ccccc2nc2cc3c(cc21)c(Cl)c(=O)c1ccccc13	n	x	x	x	n	n	x	x
COc1ccccc1C(=O)NCC(=O)N/N=C(\C)Cc1ccccc1	n	n	n	n	n	n	x	x
C#CC1(NC(=O)NC(C)C)CCCCC1	n	n	n	n	n	n	x	x
CCC1(C)Cc2c(sc3nc(SCC(=O)c4ccccc4)[nH]c(=O)c23)CO1 (stereo unspecified)	12	n	n	n	n	n	n	n
O=C(NC(=S)NCCC1=CCCCC1)c1ccco1	10	n	n	n	n	n	n	n
O=C(NCC(=O)N(c1ccccc1F)C(C(=O)NC1CCCC1)c1ccncc1)c1ccco1 (stereo unspecified)	n	n	n	n	n	n	x	x
O=C(Cn1nnc(-c2ccccc2Cl)n1)N/N=C/c1ccc(-c2cccc(Cl)c2)o1	11	n	n	n	n	n	8.9	n
CCOC(=O)C1(C)CCN1C(=O)COc1ccc(C(C)(C)C)cc1 (stereo unspecified)	n	x	x	x	n	n	x	x
CN(Cc1ccccc1)CC(O)COc1ccc(CNCCCOc2cccnc2)cc1 (stereo unspecified)	n	n	n	n	n	n	x	x

Assay outcomes as filed in PubChem.
